Sampled rows, rich in hits. Any-hit rate of the full collection: about 1.2%.
S1P4 agonist – S1P4 receptor agonists, primary screen, cell-based | AID 1509, 2009 | S1P4-expressing cell line, agonist reporter assay | 0.35% of 220,000 active | Sphingosine 1-phosphate receptor 4 (Homo sapiens), O95977 | activation, % at 4.98 µM; in the data active = activation above about 11%;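 also: 0% = DMSO vehicle and 100% = reference agonist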
Efa HMGR inh – inhibitors of E. faecalis class II HMGR, primary screen, biochemical, Enterococcus faecalis; HMG-CoA reductase (Enterococcus faecalis, mvaE); AID 1066, 2008; purified E. faecalis HMGR, NADPH absorbance 340 nm kinetic; inhibition, % at 10 µM; 0.41% of 190,000 active;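 active = inhibition above a set limit, the median over all tested compounds plus 3 SD, cut at about 9.5% in these data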;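 also: enzyme runs in reverse so mevalonate oxidation gives rising NADPH absorbance; 0% = complete reaction with DMSO and 100% = background rate lacking mevalonate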
Rad51 HR inh – human RAD51 strand exchange inhibitors, primary screen, biochemical, fluorescence; DNA repair protein RAD51 homolog 1 (Homo sapiens), Q06609; hRad51 DNA strand exchange, fluorescence dequenching; inhibition, % at 10 µM; 0.085% of 200,000 active; AID 1385, 2008;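 active = inhibition above 40% at the single screening dose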;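 also: 0% = DMSO control wells and 100% = blanks with heterologous ssDNA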
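Assay system: Human Rad51 nucleoprotein filaments preassembled on unlabelled ssDNA | Reagent: Donor/quencher-labelled 47-bp dsDNA substrate | Doses: One concentration, 10 µM final | Times: 37 °C 15-min filament assembly, 30-min compound preincubation, 15-min exchange | Technique: Fluorescein emission 520 nm, excitation 485 nm | Benchmarks: Plate control and blank wells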
S1P3 antag – S1P3 receptor antagonists, primary screen, cell-based. CHO S1P3 NFAT-BLA reporter, FRET fluorescence, antagonist mode. inhibition, % at 4.98 µM. 0.27% of 170,000 active;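 active = inhibition above the plate cutoff, the mean inhibition of test wells on that plate plus 3 SD, cut at about 28% in these data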;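 also: cells challenged with S1P at its EC80 of 0.8 µM; blue over green emission ratio from cleaved BLA substrate after 4 h stimulation; 0% = S1P-stimulated wells and 100% = unstimulated DMSO-only wells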
Target sequence (Q99500 whole entry, looked up): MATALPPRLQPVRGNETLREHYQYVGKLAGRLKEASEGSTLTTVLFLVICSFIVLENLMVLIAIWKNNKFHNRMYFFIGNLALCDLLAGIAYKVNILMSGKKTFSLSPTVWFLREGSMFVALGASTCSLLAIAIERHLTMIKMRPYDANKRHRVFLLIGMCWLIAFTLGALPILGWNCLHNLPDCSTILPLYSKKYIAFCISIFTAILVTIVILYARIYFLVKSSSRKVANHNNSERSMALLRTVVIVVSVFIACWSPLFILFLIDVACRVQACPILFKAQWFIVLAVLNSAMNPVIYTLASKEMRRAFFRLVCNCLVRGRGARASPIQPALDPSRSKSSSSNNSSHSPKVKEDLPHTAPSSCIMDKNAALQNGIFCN
S1P4 antagonist – S1P4 receptor antagonists, primary screen, cell-based | Sphingosine 1-phosphate receptor 4 (Homo sapiens), O95977 | S1P4-expressing cells, antagonist mode, reporter read-out | inhibition, % at 4.98 µM | 0.26% of 220,000 active | AID 1510, 2009; in the data active = inhibition above about 29%;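 also: 0% = wells stimulated with agonist and 100% = vehicle wells without agonist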
Biofilm kill mix – clotrimazole potentiators killing C. albicans biofilm, primary screen, 4-compound mixtures; 0.02% of 120,000 active; inhibition, % at 7.6 µM; C. albicans biofilm persisters + clotrimazole, fluorescence viability; primary screen in compound mixtures of four per well;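 also: compounds exposed to preformed 24 h biofilms for 48 h; 0% = untreated biofilm control and 100% = clotrimazole plus chlorhexidine kill blank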
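System: C. albicans CAF4-2 wild-type biofilms; Medium: RPMI/MOPS medium, pH 7.0; Reagent: Clotrimazole, 50 µg/mL; Times: biofilm formation 24 h, compound exposure 48 h, 37 °C; Detection: 2-h Alamar Blue fluorescence, 535/590 nm excitation/emission; Evaluation: percent inhibition of biofilm viability.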
* marks the source's active call; other numbers are inactive results; x = no result given.

SMILES	S1P4 agonist	Efa HMGR inh	Rad51 HR inh	S1P3 antag	S1P4 antagonist	Biofilm kill mix
CCN(Cc1cc(=O)n2ccsc2n1)Cc1nc2ccccc2c(=O)[nH]1	-0.9	11.3*	-1.6	-8.7	-3.4	14.2
CC(NC(=O)/C(=C\c1ccco1)NC(=O)c1ccccc1Br)C(=O)O (stereo not drawn)	0.0	10.4*	x	-2.9	-6.0	13.7
O=c1cc(CSc2ccc([N+](=O)[O-])cc2)nc2sccn12	1.0	14.6*	-3.6	16.7	3.4	2.2
Cc1cc(C)nc(NC(=O)CCC2CCCC2)c1	-0.3	9.9*	2.0	x	-2.5	14.5
COc1ccc(/C=C/C(=O)CC(O)(c2ccccc2)C(F)(F)F)cc1 (stereo not drawn)	-0.1	-11.0	3.9	x	10.8	7.8
Cc1sc(NC(=O)c2ccco2)c(CN2CCN(c3ccccn3)CC2)c1C	1.6	-0.8	2.4	64.5*	-11.1	x
CCN1CCCc2cc(CN(CCN3CCOCC3)C(=S)Nc3ccccc3C)ccc21	0.4	10.2*	-2.8	-1.0	-3.1	11.6
COc1ccc(NC(=O)c2ccccc2SC)cc1	1.4	9.6*	-2.9	-4.1	17.1	3.7
CSC1=NCCN1C(=O)c1ccc(S(=O)(=O)N2CCCCC2)cc1	166.4*	2.2	-2.7	3.9	-5.6	x
COC(=O)c1cc(NC(=O)C2CC(=O)NC(=NCc3ccc(OC)cc3)S2)cc(C(=O)OC)c1 (stereo not drawn)	0.8	0.3	13.9	-25.0	-3.8	23.9
Cc1ccc(N2CCCn3c2cc(C)c(C#N)c3=O)cc1Cl	-0.5	-7.9	-0.1	x	-1.3	14.3
Nc1cccc(Oc2ccc3c(c2)C(=O)N(CC2CCCO2)C3=O)c1 (stereo not drawn)	-0.6	x	20.2	-8.4	-1.7	-4.5
CCC(CO)NCc1sccc1C (stereo not drawn)	0.4	10.4*	11.2	4.8	-24.8	11.5
Cc1nc([N+](=O)[O-])c(Br)n1CC(=O)c1cccc([N+](=O)[O-])c1	0.0	16.5*	13.6	2.3	1.3	9.9
COc1ccc(C(=O)N/N=C/C(Br)=C/c2ccccc2)cc1	-1.7	-3.5	-9.6	-13.2	9.3	7.4
Cc1ccccc1OCCC(=O)OCC(=O)Nc1cc(S(=O)(=O)N2CCOCC2)ccc1Cl	-0.4	13.4*	1.8	-8.4	0.1	3.3
O=C(Nc1ccccc1NC(=O)c1ccco1)c1ccco1	0.9	-13.7	5.1	68.9*	-0.4	x
CCCc1[nH]nc2c1C(CCC)C(C#N)=C(N)O2 (stereo not drawn)	0.3	11.0*	3.8	-26.6	-2.5	x
CC1CC1C(=O)OCC(=O)Nc1ccc(N=Nc2ccccc2)cc1 (stereo not drawn)	0.3	-4.7	-0.7	12.2	-12.0	15.3
C=CCNC(=S)NNC(=O)C(CCCC)CC(O)COCC(C)C (stereo not drawn)	-0.3	x	-1.5	-13.4	-2.8	7.2
CCOc1ccc(CN(C)CC(=O)Nc2cc(C)c(C)cc2[N+](=O)[O-])cc1	1.0	1.0	18.9	-10.5	-9.0	8.6
C=CCNC(=O)c1c(C(F)(F)F)nn(C)c1Cl	1.6	9.6*	2.1	-14.6	-16.2	13.8
CCn1nnc(NC(=O)c2cccc(-c3cc4ccccc4oc3=O)c2)n1	1.6	-4.3	50.9*	-2.4	-18.1	x
COc1cccc(C(=O)Cn2c(N3CCCCC3)nc3c2c(=O)n(C)c(=O)n3C)c1	0.0	-0.7	7.4	-16.8	7.1	x
O=C(NN1C(=O)c2ccccc2NC1c1ccoc1)c1ccccc1 (stereo not drawn)	-0.2	-0.7	47.8*	-1.4	-24.5	9.8
Cc1nc2ccccc2n1CC(O)COc1ccccc1Cl (stereo not drawn)	-0.2	10.9*	-1.9	9.9	-1.6	7.5
O=C(O)CCC(=O)NC(c1ccccc1)c1ccccc1	1.4	14.0*	8.2	9.5	-4.6	5.7
CCOC(=O)N1CCN(c2c(-c3ccc(C)cc3)c(=O)c2=O)CC1	0.1	6.5	80.4*	8.1	-15.4	x
CCOC(=O)N1CCN(c2cc(NCCO)c([N+](=O)[O-])c3nonc23)CC1	0.1	13.1*	15.4	0.6	-10.9	13.2
CCOC(=O)C1CCN(c2ncnc3c2nnn3Cc2ccccc2Cl)CC1	0.9	-6.3	55.4*	-13.5	8.7	-5.0

Source: PubChem BioAssay (several laboratories)
